One experiment relates to Bel-7402. Description: Antiproliferative activity against human Bel7402 cells after 72 hrs by MTT assay. The class given is functional, cell-based. The note with it: Bel-7402, 72 h. The method, boiled down: (§1)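 Cells seeded and pre-incubated 24 h at 37 °C, 5% CO2, then exposed to compounds for 72 h. MTT (5 mg/mL stock) added for 4 h, formazan dissolved in DMSO for 10 min at room temperature, absorbance read at 570 nm. 0.1% DMSO as negative and 5-FU as positive reference. IC50 derived from inhibition ratios; mean ± SD of three independent experiments.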

The subject of the next experiment is Caco-2. Put plainly: Antiproliferative activity against human Caco2 cells after 72 hrs by MTT assay. The class given is functional, cell-based. The note with it: Caco-2, 72 h. In short, it runs like this: as §1
Background: Tetrazolium dyes change colour on reduction, which living cells bring about.

Experiment [1] relates to HL-60. Put plainly: Cell cycle arrest in human HL60 cells assessed as accumulation at G1 phase at 0.3 uM after 48 hrs by propidium iodide/RNase A staining-based flow cytometric analysis (reference value: 65.75%). The class given is functional.
For experiment [2], the system named is HL-60. Put plainly: Cell cycle arrest in human HL60 cells assessed as accumulation at S phase at 0.3 uM after 48 hrs by propidium iodide/RNase A staining-based flow cytometric analysis (reference value: 24.06%). The class given is functional.
Experiment [3] relates to HL-60. Put plainly: Cell cycle arrest in human HL60 cells assessed as accumulation at G2/M phase at 0.3 uM after 48 hrs by propidium iodide/RNase A staining-based flow cytometric analysis (reference value: 10.19%). The class given is functional. On the technique in general: A flow cytometer gives signals particle by particle.
In experiment [4] the test system is HL-60. Put plainly: Cell cycle arrest in human HL60 cells assessed as accumulation at G2/M phase at 1.2 uM after 48 hrs by propidium iodide/RNase A staining-based flow cytometric analysis (reference value: 10.19%). The class given is functional.
Experiment [5] deals with HL-60. Description: Induction of apoptosis in human HL60 cells assessed as viable cells at 0.3 uM after 48 hrs by Annexin V-FITC/propidium iodide staining-based flow cytometric analysis (reference value: 95.56%). The note with it: HL-60, 48 h, read-out: Activity. It counts as functional.
Experiment [6] deals with HL-60. Description: Induction of apoptosis in human HL60 cells assessed as early apoptotic cells at 0.3 uM after 48 hrs by Annexin V-FITC/propidium iodide staining-based flow cytometric analysis (reference value: 1.11%). The class given is functional.
Experiment [7] relates to HL-60. Put plainly: Induction of apoptosis in human HL60 cells assessed as viable cells at 0.6 uM after 48 hrs by Annexin V-FITC/propidium iodide staining-based flow cytometric analysis (reference value: 95.56%). It counts as functional. The note with it: HL-60, 48 h, read-out: Activity.
The subject of experiment [8] is HL-60. Description: Induction of apoptosis in human HL60 cells assessed as early apoptotic cells at 0.6 uM after 48 hrs by Annexin V-FITC/propidium iodide staining-based flow cytometric analysis (reference value: 2.31%). It counts as functional.
In experiment [9] the test system is HL-60. Put plainly: Induction of mitochondrial membrane potential loss in human HL60 cells assessed as cell population with mitochondrial membrane potential collapse at 0.3 uM after 48 hrs by JC1 staining-based flow cytometry analysis (reference value: 7.65%). It counts as functional.
Experiment [10] relates to HL-60. Put plainly: Induction of mitochondrial membrane potential loss in human HL60 cells assessed as cell population with intact mitochondrial membrane potential at 0.3 uM after 48 hrs by JC1 staining-based flow cytometry analysis (reference value: 92.35%). It counts as functional.
Experiment [11] concerns HL-60. Description: Induction of mitochondrial membrane potential loss in human HL60 cells assessed as cell population with intact mitochondrial membrane potential at 0.6 uM after 48 hrs by JC1 staining-based flow cytometry analysis (reference value: 92.35%). The class given is functional.
Experiment [12] concerns HL-60. Put plainly: Induction of mitochondrial membrane potential loss in human HL60 cells assessed as cell population with intact mitochondrial membrane potential at 1.2 uM after 48 hrs by JC1 staining-based flow cytometry analysis (reference value: 92.35%). It counts as functional.

One may read the IC50 as the point on the concentration scale where inhibition reaches its midpoint.

On to `CN1c2ccccc2C(=O)N2CCc3c(n(CCCCC(=O)OCCCCOc4ccc(-c5cc(=S)ss5)cc4)c4ccccc34)C21` (centres undefined), for which the figures for the IC50 with Bel-7402 and in the experiment with Caco-2 were 48.9 µM and 2.02 µM, respectively. In addition, the Activity is 47.1% with HL-60 [1]; 41.49% in the experiment on HL-60 [2]; 11.41% with HL-60 [3]; 22.02% with HL-60 [4]; 4.53% in the experiment with HL-60 [6]; 19.5% in the experiment with HL-60 [8]. Also, the Activity turned out to be 13.33% in the experiment on HL-60 [9], 86.67% in the experiment with HL-60 [10], 78.68% with HL-60 [11] and 64.99% in the experiment with HL-60 [12]. In the experiment on HL-60 [5], the viability at 0.3 µM is 88.7%. Besides, the viability at 0.6 µM with HL-60 [7] turned out to be 64.5%.

The values are drawn from ChEMBL document CHEMBL4152203, “Antiproliferative hydrogen sulfide releasing evodiamine derivatives and their apoptosis inducing properties” (Eur J Med Chem, 2018).
